ChEMBL document CHEMBL1121783, “Potential inhibitors of nucleotide biosynthesis. 1. Nitrosoureidonucleosides. 2” (J Med Chem, 1981)
Calls of active or inactive are those of the source. The rule behind the calls is not given here.

What was measured:
[1] = Half-life in pH 7 phosphate buffer by using high-performance LC method
HEp-2 [2] = assay: Growth, % of control, at a dose of 20 ug/ml against growth of H.Ep.-2 cells; 75-80%; conditions: Homo sapiens
Nucleic Acid [3] = assay: Percent inhibitory activity dose at 100 ug/mL to inhibit the incorporation of hypoxanthine and gaunine in DNA; format: functional
[4] = Activity against hypoxanthine phosphoribosyltransferase; Not significant; format: functional
P388 [5] = assay: Activity against P388 leukemia cells; Inactive; format: functional; conditions: Mus musculus
Procedure, shortened: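 In vivo P388 leukemia model; compound given daily for 9 days; activity scored as percent increase in life span (ILS).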

Nucleic Acid [6] = assay: Percent inhibitory activity dose at 100 ug/mL to inhibit the incorporation of hypoxanthine and gaunine in RNA; format: functional
[7] = Half-life in pH 7 phosphate buffer by using high-performance LC method; remark: listed apart in the source
[8] = Half-life in plasma by using UV method; format: ADME, cell-free
[9] = Half-life in pH 7 phosphate buffer by using high-performance LC method; remark: listed apart in the source
HEp-2 [10] = assay: Growth, % of control, at a dose of 20 ug/ml against growth of H.Ep.-2 cells; 75-80%; conditions: Homo sapiens; remark: listed apart in the source
P388 [11] = assay: Activity at a dose of 200 mg/kg for 9 days against P388 leukemia cells; format: functional; conditions: Mus musculus, P388, 216 h
Procedure, shortened: (§1)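 P388 leukemia test: the compound was given daily for 9 days at 200 or 400 mg/kg. Activity is reported as percent increase in life span (ILS).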

P388 [12] = assay: Activity at a dose of 400 mg/kg against P388 leukemia cells; format: functional; conditions: Mus musculus
Procedure, shortened: as §1

With `Cc1cn(C2CC(O)C(C(=O)NCCNC(=O)N(C)N=O)O2)c(=O)[nH]c1=O` (configuration not stated) the half-life [1] was 29 h.

`CNC(=O)NCCNC(=O)[C@H]1OC(n2cnc3c(O)ncnc32)[C@H](O)[C@@H]1O` (some centres not stated) gave a growth, % of control at 20 µg/mL (HEp-2 [2]) of 75%.

`CNC(=O)NCCNC(=O)C1OC(n2cc(C)c(=O)[nH]c2=O)CC1O` (configuration not stated) showed a growth, % of control at 20 µg/mL (HEp-2 [2]) of 75%.

With `CN(N=O)C(=O)NCCNC(=O)[C@H]1OC(n2cnc3c(O)ncnc32)[C@H](O)[C@@H]1O` (some centres not stated) the inhibition (Nucleic Acid [3]) was 35%, the inhibition [4] was “inactive” and the inhibition (P388 [5]) was “inactive”. The inhibition (Nucleic Acid [6]) was 61% and the half-life [7] was 127 h.

For `Cc1cn(C2C[C@H](O)[C@@H](C(=O)NCCN(N=O)C(=O)NC3CCCCC3)O2)c(=O)[nH]c1=O` (some centres not stated), the half-life [8] was 11 h.

`O=NN(CCCl)C(=O)NC1CCCCC1` [LOMUSTINE] showed a half-life [1] of 0.88 h.

`CN(N=O)C(N)=O` [N-METHYL-N-NITROSUREA] showed a half-life [1] of 0.12 h.

Work on `O=NN(CCNC(=O)[C@H]1OC(n2ccc(=O)[nH]c2=O)[C@H](O)[C@@H]1O)C(=O)NC1CCCCC1` (some centres not stated) yielded a half-life [9] of 8 h and a growth, % of control at 20 µg/mL (HEp-2 [10]) of 75%.

Work on `O=NN(CCNC(=O)[C@H]1OC(n2cnc3c(O)ncnc32)[C@H](O)[C@@H]1O)C(=O)NC1CCCCC1` (some centres not stated) yielded a half-life [1] of 12 h.

`CN(N=O)C(=O)NCCNC(=O)[C@H]1OC(n2ccc(=O)[nH]c2=O)[C@H](O)[C@@H]1O` (some centres not stated) gave an ILS at 200 mg/kg (P388 [11]) of 28%, an ILS at 400 mg/kg (P388 [12]) of 26% and a half-life [9] of 17 h.
